Compound activity from PubChem BioAssay.
Wee1 degr inh: inhibitors of human Wee1 degradation. 1.2% of 220,000 active. P30291. AID 1321. reporter increase, % at 5 µM. HeLa Luc-Wee1K328M stability, luciferase luminescence; 100% = proteasome inhibitor MG132 effect;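 active = activation above the mean of all tested compounds plus 3 SD, set per screening run, cut at about 8.8% in these data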;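 also: cells exposed to compound for 20 h before luminescence read; 0% = DMSO alone and 100% = MG132 at 30 µM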
RanGTP-Imp inh: inhibitors of RanGTP-importin-beta interaction, primary screen, biochemical, FRET, CFP-Ran, YFP-importin-beta, homogeneous | cell-free CFP-Ran/YFP-importin-beta FRET ratio | inhibition, % (test concentration not listed) | 1.1% of 300,000 active;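 active = more than half of the replicate wells show a fall in the fluorescence ratio signal beyond about 16%, limit read from the data, passing the limit was not always enough; inconclusive = exactly half of the replicate wells pass the set limit; inactive = fewer than half of replicates pass the limit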;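 also: 0% = DMSO wells and 100% = Ran loaded with GDP instead of GTP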
Runt-CBFb FRET: inhibitors of human RUNX1 Runt domain binding to CBFb | Q01196+Q13951 | Cerulean-Runt/Venus-CBFb FRET ratio 530/480, 1 h | inhibition, % at 20 µM | 0.46% of 220,000 active | AID 1496;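 active = inhibition over about 50% at 20 µM in the single-dose screen, limit read from the data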;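 also: 0% = DMSO wells and 100% = excess unlabeled CBFb competitor control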
Target sequence (Q01196 whole entry, looked up, the tested form may be a part): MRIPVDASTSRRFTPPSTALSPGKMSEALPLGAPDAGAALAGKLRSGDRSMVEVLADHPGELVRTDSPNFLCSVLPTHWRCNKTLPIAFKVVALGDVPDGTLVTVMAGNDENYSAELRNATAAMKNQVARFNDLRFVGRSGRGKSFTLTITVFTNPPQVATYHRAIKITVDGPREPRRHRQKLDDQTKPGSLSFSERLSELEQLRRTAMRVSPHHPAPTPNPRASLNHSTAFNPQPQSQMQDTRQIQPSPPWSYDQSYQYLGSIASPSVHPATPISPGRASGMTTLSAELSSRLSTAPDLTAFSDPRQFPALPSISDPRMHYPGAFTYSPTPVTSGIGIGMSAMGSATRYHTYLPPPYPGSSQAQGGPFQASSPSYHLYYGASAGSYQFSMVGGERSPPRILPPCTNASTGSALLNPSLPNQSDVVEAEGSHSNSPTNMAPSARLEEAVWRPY
Target sequence (Q13951 whole entry, looked up, the tested form may be a part): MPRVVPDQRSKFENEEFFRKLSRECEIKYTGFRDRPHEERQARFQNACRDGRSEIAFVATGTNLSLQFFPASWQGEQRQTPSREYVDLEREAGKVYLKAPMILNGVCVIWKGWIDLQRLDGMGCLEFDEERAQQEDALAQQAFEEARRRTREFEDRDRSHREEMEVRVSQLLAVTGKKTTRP
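test system = Cerulean-tagged RUNX1 Runt domain (FRET donor) fusion protein | reagent = Venus-CBFb binding partner, 100 nM | incubation = protein complex preformed 1 h, compound exposure 1 h, room temperature, dark | detection = FRET fluorescence | read-out basis = loss of energy transfer signal | controls = 5 µM unlabeled CBFb as full-inhibition high control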
Efa HMGR inh: E. faecalis class II HMG-CoA reductase inhibition. AID 1066. purified E. faecalis HMGR, NADPH absorbance 340 nm kinetic. inhibition, % at 10 µM. 0.41% of 190,000 active;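 active = inhibition above a set limit, the median over all tested compounds plus 3 SD, cut at about 9.5% in these data; inconclusive = no clear call, values can overlap the other calls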;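 also: enzyme runs in reverse so mevalonate oxidation gives rising NADPH absorbance; 0% = complete reaction with DMSO and 100% = background rate lacking mevalonate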
PHOSPHO1 inh: PHOSPHO1 (human) inhibition; Q8TCT1; recombinant PHOSPHO1, absorbance phosphatase assay; inhibition, % at 13.3 µM; 1.1% of 290,000 active; AID 1565; in the data active = inhibition above about 60%
Runt-SMMHC FRET: blocks binding of human RUNX1 Runt domain to CBFb-SMMHC. inhibition, % at 20 µM. Cerulean-Runt/Venus-CBFb-SMMHC FRET ratio 530/480, 1 h. AID 1434. 0.74% of 220,000 active. Q01196+Q13951;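 active = mean inhibition across duplicate retests at 20 µM reaching about 50%, limit read from the data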;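 also: 0% = DMSO wells and 100% = wells with excess untagged CBFb-SMMHC; inhibitors lower the FRET ratio by blocking Runt binding to CBFb-SMMHC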
* = called active by the depositor; ? = inconclusive; / = no result shown. In the library only some 3.4% were active in any assay of this set; here they are far more common.

SMILES	Wee1 degr inh	RanGTP-Imp inh	Runt-CBFb FRET	Efa HMGR inh	PHOSPHO1 inh	Runt-SMMHC FRET
CCOC(=O)c1ccc(CC(=O)c2oc3cc(O)ccc3c2C)o1	10.2*	-1.5	7.0	-6.6	27.3	-8.1
C=C(C)c1cccc(C(C)(C)NC(=O)N(Cc2ccccc2)Cc2ccco2)c1	16.2*	-0.8	1.5	1.4	15.2	-1.3
COc1ccccc1N1CCN(C(=O)c2ccc3c(=O)n(Cc4ccco4)c(=S)[nH]c3c2)CC1	4.1	?	8.9	1.0	82.0*	-1.7
COc1ccc(C/C(C)=N/NS(=O)(=O)c2ccc(Br)cc2)cc1	1.7	1.2	1.2	15.0*	10.4	-3.6
CC1(C)CC(NC(=O)c2ccc(Cl)c(S(=O)(=O)N(Cc3ccccc3)c3ccccc3)c2)CC(C)(C)N1	/	-3.6	/	/	/	/
CC(Oc1ccc(Cl)cc1Cl)C(=O)NCCCn1ccnc1 (stereo unspecified)	-1.6	-0.6	26.7	2.0	2.6	80.9*
O=C(CSc1nn(-c2ccccc2)c(=S)s1)NC(=O)NCc1ccco1	-1.9	0.3	8.2	-1.1	78.0*	-8.9
O=C(COC(=O)c1ccc(Cl)c(Cl)c1)NC1CCCC1	/	-6.0	/	/	19.9	/
O=S(=O)(Nc1ccc(S(=O)(=O)Nc2ccccc2)cc1)c1ccccc1	9.2*	-2.0	-2.9	-1.6	-3.6	-5.1
Cc1ccc(-c2cc3nc(C)cc(NCc4ccco4)n3n2)cc1	-3.3	37.8*	5.4	1.5	-25.9	14.4
CC1CCCN(S(=O)(=O)c2ccc(C(=O)Nc3sc4c(c3C(N)=O)CCN(C)C4)cc2)C1 (stereo unspecified)	/	28.8*	/	/	47.5	/
COc1ccc(OCCOC(=O)CNS(=O)(=O)c2ccc(SC)c([N+](=O)[O-])c2)cc1	/	0.4	/	/	/	/
CC1=NN(C(N)=S)C(=O)C1N=Nc1c(Cl)cc([N+](=O)[O-])cc1Cl (stereo unspecified)	/	-5.1	/	/	-2.6	/
O=C(CSc1n[nH]c(Cc2ccccc2)n1)Nc1ccccc1Br	/	-2.3	/	/	11.0	/
CCOC(=O)CN1NC2(CCC(C)CC2)NC1=S (stereo unspecified)	3.0	0.3	48.1	-3.2	95.3*	24.8
CCC1(C)Cc2c(sc(NC(=S)NC(=O)c3ccccc3)c2C#N)CO1 (stereo unspecified)	0.6	2.8	45.9	-1.6	-5.8	21.4
N#Cc1c(-c2ccco2)c2c([nH]c1=S)CCCC2	/	?	0.1	-5.2	61.9*	-18.8
Cc1c(NC(=O)Nc2cccc(C(F)(F)F)c2)c(=O)n(-c2ccccc2)n1C	/	-2.4	/	/	65.8*	/
CCCCN(C)C(=O)CNC(=O)c1nn(-c2ccc(OC)cc2OC)c(=O)c2ccccc12	/	6.9	/	/	23.3	/
COc1ccc(-c2cc3nc(C)cc(NCCO)n3n2)cc1	3.4	0.7	-2.7	-1.6	-0.8	3.6
CN1CCN(Cc2c(O)ccc3cc(-c4ccccn4)c(=O)oc23)CC1	0.2	143.8*	19.0	-3.3	44.5	90.8*
COc1cccc(N2CC(=O)N(NC(=O)c3sc4nc(C)cc(C)c4c3N)CC2=O)c1	1.4	16.0*	3.5	/	-1.6	2.5
O=C(Oc1c(CN2CCOCC2)cc(Cl)c2cccnc12)c1ccccc1F	-1.7	33.3*	-0.6	-4.2	-74.0	3.5
CCOc1ccc(NC(=O)C(=O)NCCN2CCN(C(=O)c3ccc(C)cc3)CC2)cc1	/	-2.3	/	/	41.6	/
CCCCn1c(NC(=O)c2ccco2)c(S(=O)(=O)c2ccc(C)cc2)c2nc3ccccc3nc21	-1.1	48.8*	4.4	4.5	-2.6	46.5
SMILES	Wee1 degr inh	RanGTP-Imp inh	Runt-CBFb FRET	Efa HMGR inh	PHOSPHO1 inh	Runt-SMMHC FRET
COc1ccc(Br)cc1C1CC(=O)N2CN(Cc3ccccc3)CSC2=C1C#N (stereo unspecified)	-1.3	0.5	10.2	-2.0	23.9	18.0
CCOC(=O)CNC(=O)c1cc(OC)cc(OC)c1	-3.0	-2.0	/	-2.5	-0.6	1.4
CC(=O)Nc1ccc2c3c(cccc13)C(=O)N(c1ccccc1)C2=O	-5.0	72.9*	20.9	-6.7	-3.9	87.2*
CC(=O)NCCC1CCN(C(=O)C2CCC(=O)N(C3CCCC3)C2)CC1 (stereo unspecified)	/	-2.6	/	/	43.5	/
O=C(NCCC1=CCCCC1)C(=O)NCCc1ccc(Cl)cc1	0.0	1.9	0.3	-0.6	34.2	1.9
N#CC1=C(N)SC(N)=C(C#N)C1c1ccnc2ccccc12	-2.9	23.3*	19.9	-0.5	76.4*	20.4
CCOc1ccccc1NC(=O)c1ccc(S(=O)(=O)N2CCOCC2)cc1	10.6*	5.4	3.0	-5.6	0.9	6.3
O=S(=O)(NC1CCCCC1N1CCC(O)CC1)c1ccccc1 (stereo unspecified)	/	55.6*	/	/	24.2	/
O=C(Nc1cccc(S(=O)(=O)N2CCCCC2)c1)C1CC(=O)N(Cc2ccco2)C1 (stereo unspecified)	2.0	40.4*	1.2	-1.1	27.7	-3.2
CC12CCC(C(=O)NNc3ccccc3)(C(=O)C1=O)C2(C)C (stereo unspecified)	3.8	2.1	-3.2	/	-24.7	1.6
COc1ccc(NS(=O)(=O)c2ccc(NS(=O)(=O)c3cccs3)cc2)cc1	/	-0.1	/	/	18.7	/
Cc1cccn2c(=O)c(C=C(C#N)C#N)c(N3CCN(C)CC3)nc12	/	-48.8	/	/	34.8	/
Cc1ccc(OCC(=O)Nc2ccc(CN3CCOCC3)cc2)cc1	/	-0.4	/	/	61.0*	/
CCOc1ccc(CNC(=S)N/N=C/c2cccnc2)cc1	-1.9	-3.0	-4.2	-7.3	7.4	0.8
O=S(=O)(Nc1ccc(Cl)cc1)c1cccc2nsnc12	/	4.2	/	/	28.4	/
Cc1ccc(S(=O)(=O)NNc2ccccc2)cc1	-1.3	-2.8	39.6	-5.5	27.0	68.0*
Cc1cc(NCc2ccccn2)n2c(nc3ccccc32)c1C#N	-2.8	96.5*	/	-2.9	-14.7	/
NS(=O)(=O)c1ccc(N2CCN(CCOc3ccc(Cl)cc3)CC2)nc1	/	1.0	/	/	14.3	/
CC1=N/C(=C\c2ccc(OC(C)C)cc2)C(=O)N1c1ccc(C(=O)O)cc1	-0.5	-1.8	0.5	2.0	11.7	-2.5
CCc1cccc(NC(=O)C2CCCN(S(=O)(=O)c3cccs3)C2)c1 (stereo unspecified)	/	5.1	/	/	-5.9	/
COC(=O)c1cc(Br)c(=O)n(-c2ccc(F)cc2)c1	2.2	1.8	1.2	-2.1	6.7	-0.4
Cc1cc(C)n2cc(CSCc3ccccc3)nc2n1	-2.9	0.3	0.2	-4.2	-1.3	-4.0
O=C(Cn1ncc(Cl)c(Cl)c1=O)NC1CCS(=O)(=O)C1 (stereo unspecified)	9.5*	2.0	1.5	/	5.0	-0.5
Cc1sc2ncnc(OCC(=O)N3CC(=O)Nc4ccccc43)c2c1C	0.2	/	-0.4	-6.2	-0.4	-7.5
Cn1c(=O)cc(OCC(=O)NCc2ccccn2)c2ccccc21	-3.3	1.9	-0.1	-0.3	-25.8	-8.6
CC(O)c1n(C)c(Cl)c[n+]1C (stereo unspecified)	3.8	-2.8	-19.6	-10.6	78.6*	2.2
